In ChEMBL document CHEMBL1123914, “6-Methylergoline-8-carboxylic acid esters as serotonin antagonists: N1-substituent effects on 5HT2 receptor affinity” (J Med Chem, 1987) one finds -Log KB data, which are given here for 30 molecules.

T1 sequence (P08909 whole entry, looked up): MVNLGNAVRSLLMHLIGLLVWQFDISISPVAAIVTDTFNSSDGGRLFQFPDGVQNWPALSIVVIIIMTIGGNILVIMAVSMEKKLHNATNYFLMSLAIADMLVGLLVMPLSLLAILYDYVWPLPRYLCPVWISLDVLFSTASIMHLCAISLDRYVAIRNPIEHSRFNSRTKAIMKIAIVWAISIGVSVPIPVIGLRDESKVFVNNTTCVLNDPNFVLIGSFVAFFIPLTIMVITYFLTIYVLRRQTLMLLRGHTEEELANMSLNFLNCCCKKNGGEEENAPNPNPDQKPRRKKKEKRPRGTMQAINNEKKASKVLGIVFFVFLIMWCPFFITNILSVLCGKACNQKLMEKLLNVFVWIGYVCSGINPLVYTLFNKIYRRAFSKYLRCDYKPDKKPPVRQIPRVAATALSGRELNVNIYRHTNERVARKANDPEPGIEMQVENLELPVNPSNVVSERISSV
T1 sequence (P14842 whole entry, looked up): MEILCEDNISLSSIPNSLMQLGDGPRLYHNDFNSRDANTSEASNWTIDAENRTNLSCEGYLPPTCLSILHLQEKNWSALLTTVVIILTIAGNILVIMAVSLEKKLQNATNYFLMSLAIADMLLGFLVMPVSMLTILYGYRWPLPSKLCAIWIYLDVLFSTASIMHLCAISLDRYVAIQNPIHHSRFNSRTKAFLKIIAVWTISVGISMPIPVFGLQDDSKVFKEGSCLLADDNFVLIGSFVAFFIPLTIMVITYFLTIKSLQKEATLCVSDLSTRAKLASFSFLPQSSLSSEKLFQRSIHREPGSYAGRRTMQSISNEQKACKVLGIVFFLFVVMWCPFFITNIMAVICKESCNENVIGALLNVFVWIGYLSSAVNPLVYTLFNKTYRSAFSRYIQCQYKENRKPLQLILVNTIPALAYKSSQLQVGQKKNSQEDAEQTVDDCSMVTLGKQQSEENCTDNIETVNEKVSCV
T1 sequence (P30994 whole entry, looked up): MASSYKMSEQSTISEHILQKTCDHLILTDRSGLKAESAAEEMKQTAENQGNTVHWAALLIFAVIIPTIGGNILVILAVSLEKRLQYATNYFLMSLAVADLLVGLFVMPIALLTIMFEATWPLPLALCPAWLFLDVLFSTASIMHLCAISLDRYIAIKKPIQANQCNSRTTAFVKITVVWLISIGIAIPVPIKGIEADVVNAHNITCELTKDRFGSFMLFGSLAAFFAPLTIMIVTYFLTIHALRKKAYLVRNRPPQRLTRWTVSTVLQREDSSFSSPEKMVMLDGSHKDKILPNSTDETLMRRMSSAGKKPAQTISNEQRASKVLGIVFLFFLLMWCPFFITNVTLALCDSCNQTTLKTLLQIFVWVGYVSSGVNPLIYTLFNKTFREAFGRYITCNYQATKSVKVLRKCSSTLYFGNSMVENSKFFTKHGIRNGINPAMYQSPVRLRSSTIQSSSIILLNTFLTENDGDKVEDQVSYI

The target in the first assay is T1, Serotonin 2 (5-HT2) receptor (Rattus norvegicus) (UniProt P30994+P08909+P14842). The assay can be described thus: Affinity towards 5-hydroxytryptamine 2 receptor by measuring its ability to antagonize serotonin-induced contractions in the rat jugular vein. The essentials:
(§1)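 Rat external jugular vein rings, cannulated and mounted between two L-shaped needles on a force transducer in Krebs bicarbonate buffer. Tissues equilibrated 1–2 h. After control cumulative serotonin contraction curves, vessels were incubated with antagonist for 1 h and the serotonin curves repeated. K_B = [B]/(dose ratio − 1), where dose ratio is agonist ED50 with antagonist over control ED50. Reported as −log K_B.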
Regarding `CCc1c(C)n(C)c2ccc(N(C)C)cc12`, the -Log KB amounted to 6.51.

As for `CCc1c(C)n(C(C)C)c2ccc(N(C)C)cc12`, the -Log KB was determined as 7.28.

`COC(=O)C1CC2c3cccc4c3c(cn4CC(C)C)CC2N(C)C1` (stereo not given) came in with a -Log KB of 7.57.

`CC(O)C(C)OC(=O)C1CC2c3cccc4c3c(cn4C(C)C)CC2N(C)C1` (stereo not given): the -Log KB is 9.76.

Take `CCc1c(C)n(CC)c2ccc(N(C)C)cc12`: the -Log KB was found to be 6.45.

`COC(=O)C1CC2c3cccc4c3c(cn4Cc3ccccc3)CC2N(C)C1` (stereo not given) gave a -Log KB of 7.64.

Take `CCc1c(C)[nH]c2ccc(N(C)C)cc12`: the -Log KB stood at 4.93.

In turn, `CCCn1cc2c3c(cccc31)C1CC(C(=O)OC)CN(C)C1C2` (stereo not given) came in with a -Log KB of 7.72.

Take `CC(O)C(C)OC(=O)C1CC2c3cccc4c3c(cn4C)CC2N(C)C1` (stereo not given): the -Log KB amounted to 9.26.

In turn, `CC(C)n1cc2c3c(cccc31)C1CC(C(=O)OCCO)CN(C)C1C2` (stereo not given) returned a -Log KB of 9.13.

For the molecule `CN1CC(C(=O)OCCO)CC2c3cccc4c3c(cn4C)CC21` (stereo not given), the -Log KB was 8.63.

The molecule `CCn1cc2c3c(cccc31)C1CC(C(=O)OC(C)C(C)O)CN(C)C1C2` (stereo not given) came in with a -Log KB of 8.9.

Take `CC(C)Cn1cc2c3c(cccc31)C1CC(C(=O)OC(C)C(C)O)CN(C)C1C2` (stereo not given): the -Log KB was found to be 7.53.

As to `CCCCCCCCn1cc2c3c(cccc31)C1CC(C(=O)OC(C)C(C)O)CN(C)C1C2` (stereo not given), the -Log KB was < 7.

`CCn1cc2c3c(cccc31)C1CC(C(=O)OC)CN(C)C1C2` (stereo not given) registered a -Log KB of 8.12.

As for `C=CCn1cc2c3c(cccc31)C1CC(C(=O)OCCO)CN(C)C1C2` (stereo not given), the -Log KB was 8.17.

`COC(=O)C1CC2c3cccc4[nH]cc(c34)CC2N(C)C1` (stereo not given) showed a -Log KB of 8.1.

Turning to `COC(=O)C1CC2c3cccc4c3c(cn4C)CC2N(C)C1` (stereo not given), the -Log KB came to 8.23.

`CC(O)C(C)OC(=O)C1CC2c3cccc4c3c(cn4C3CCCCCC3)CC2N(C)C1` (stereo not given): the -Log KB is 7.45.

`C=CCn1cc2c3c(cccc31)C1CC(C(=O)OC)CN(C)C1C2` (stereo not given) gave a -Log KB of 7.89.

With `CCCn1cc2c3c(cccc31)C1CC(C(=O)OC(C)C(C)O)CN(C)C1C2` (stereo not given), the -Log KB was found to be 8.34.

On to `CN1CC(C(=O)OCCO)CC2c3cccc4[nH]cc(c34)CC21` (stereo not given), for which the -Log KB worked out at 7.62.

`COC(=O)C1CC2c3cccc4c3c(cn4C(C)C)CC2N(C)C1` (stereo not given) came in with a -Log KB of 8.29.

The molecule `CN1CC(C(=O)OCCO)CC2c3cccc4c3c(cn4Cc3ccccc3)CC21` (stereo not given) came in with a -Log KB of 8.12.

With `CC(O)C(C)OC(=O)C1CC2c3cccc4c3c(cn4Cc3ccccc3)CC2N(C)C1` (stereo not given), the -Log KB is 7.37.

Molecule `CC(C)Cn1cc2c3c(cccc31)C1CC(C(=O)OCCO)CN(C)C1C2` (stereo not given) displayed a -Log KB of 7.42.

Regarding `CC(O)C(C)OC(=O)C1CC2c3cccc4[nH]cc(c34)CC2N(C)C1` (stereo not given), the -Log KB is 8.42.

Another assay deals with T1, Serotonin 2 (5-HT2) receptor (Rattus norvegicus). The assay can be described thus: Affinity towards 5-hydroxytryptamine 2 receptor by measuring its ability to antagonize serotonin-induced contractions in the rat jugular vein; no appreciable 5-HT2 receptor affinity. The essentials:
as §1
Turning to `CC(O)C(C)OC(=O)C1CC2c3cccc4c3c(cn4C3CCCC3)CC2N(C)C1` (stereo not given), the -Log KB was < 7.

As for `CCC(CC)n1cc2c3c(cccc31)C1CC(C(=O)OC(C)C(C)O)CN(C)C1C2` (stereo not given), the -Log KB is < 7.

On to `CCC(CC)n1cc2c3c(cccc31)C1CC(C(=O)OC)CN(C)C1C2` (stereo not given), for which the -Log KB was < 7.
